ABHD4 inh: ABHD4 (mouse) inhibition, primary FP screen | Q8VD66 | inhibition, % at 8.92 µM | hit rate 0.54% among 370,000 | purified mABHD4, FP-Rh probe fluorescence polarization;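 active means inhibition exceeding the mean over every tested compound plus 3 SD, cut at about 30% in these data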
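system = mouse ABHD4 enzyme, wild type | medium = HEPES pH 7.0, NaCl, Pluronic buffer | also added = FP-Rh probe | incubation = Enzyme–compound pre-incubation 45 min, then probe 60 min, both 25 °C | technique = fluorescence polarization, excitation 525 nm, emission 598 nm, BODIPY TMR filters | controls = S159A mutant high control, sample median low control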
PAFAH2 FP inh: inhibitors of human PAFAH2; Q99487; recombinant PAFAH2, FP-rhodamine activity probe, fluorescence polarization; inhibition, % at 3.39 µM; hit rate 0.99% among 340,000;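 active means inhibition above the mean over all tested compounds plus 3 SD, cut at about 30% in these data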;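 further: inhibitors block probe labeling of enzyme so polarization drops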
PAFAH1B3 inh: blocks human PAF acetylhydrolase 1B catalytic subunit 3; inhibition, % at 3.39 µM; recombinant PAFAH1B3, FP-rhodamine probe, fluorescence polarization; Q15102; hit rate 0.28% among 340,000;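 active means inhibition above the screen-wide average of all tested compounds plus 3 SD, cut at about 25% in these data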
Target sequence (Q15102 whole entry, looked up): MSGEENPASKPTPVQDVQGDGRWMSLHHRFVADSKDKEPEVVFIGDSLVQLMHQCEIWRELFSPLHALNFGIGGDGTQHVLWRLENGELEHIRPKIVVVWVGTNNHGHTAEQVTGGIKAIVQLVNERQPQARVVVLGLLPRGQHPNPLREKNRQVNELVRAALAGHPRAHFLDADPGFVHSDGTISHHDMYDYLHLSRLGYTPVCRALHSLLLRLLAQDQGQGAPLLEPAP
HTRA1 inh: HTRA1 (human) protease inhibition | hit rate 0.5% among 340,000 | inhibition, % at 5.96 µM | AID 504803 | Q92743 | recombinant HTRA1, FP-rhodamine activity-based probe, fluorescence polarization; in the data active means inhibition above about 36%
PAFAH1B2 inh: inhibitors of human PAFAH1B2 | P68402 | recombinant PAFAH1B2, FP-rhodamine activity probe, fluorescence polarization | inhibition, % at 3.39 µM | hit rate 1.2% among 340,000;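 active means inhibition above the mean of all tested compounds plus 3 SD, cut at about 24% in these data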
pPAFAH inh: inhibitors of human plasma PAF acetylhydrolase (pPAFAH). Q13093. recombinant pPAFAH, FP-rhodamine probe fluorescence polarization. inhibition, % at 3.39 µM. hit rate 1.5% among 330,000;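 active means inhibition above the mean inhibition across the screen plus 3 SD, cut at about 25% in these data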;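 further: inhibitors block binding of the rhodamine activity-based probe so polarization drops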
Target sequence (Q13093 whole entry, looked up): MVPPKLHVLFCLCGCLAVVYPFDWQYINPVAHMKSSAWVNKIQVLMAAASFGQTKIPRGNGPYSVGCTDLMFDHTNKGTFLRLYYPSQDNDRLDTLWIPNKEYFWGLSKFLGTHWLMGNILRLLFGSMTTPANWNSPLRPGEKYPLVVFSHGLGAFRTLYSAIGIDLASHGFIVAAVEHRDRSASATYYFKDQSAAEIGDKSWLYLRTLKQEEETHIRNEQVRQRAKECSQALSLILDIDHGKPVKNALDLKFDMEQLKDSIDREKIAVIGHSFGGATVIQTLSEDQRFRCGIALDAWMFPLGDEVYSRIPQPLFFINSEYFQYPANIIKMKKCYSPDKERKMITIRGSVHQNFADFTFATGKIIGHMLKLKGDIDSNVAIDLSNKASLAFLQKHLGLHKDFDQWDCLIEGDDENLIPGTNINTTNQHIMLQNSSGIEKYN
Numbers stand for hits; n = inactive; x = not tested or not shown. Hits are enriched below; roughly 2.8% of the tested compounds scored in any of these assays.

SMILES	ABHD4 inh	PAFAH2 FP inh	PAFAH1B3 inh	HTRA1 inh	PAFAH1B2 inh	pPAFAH inh
CCn1c(SCc2ccccc2Cl)nnc1-c1ccccc1OC	n	x	x	x	x	x
O=C(CN(Cc1ccccc1)S(=O)(=O)c1ccc2c(c1)OCCO2)N/N=C/c1ccc(F)cc1	n	n	n	n	n	33
COc1ccc(S(=O)(=O)N2c3ccc(F)cc3CCC2C)cc1 (stereo not drawn)	n	n	n	n	27	n
O=C(O)c1oc2ccccc2c1CSc1ccc(Cl)cc1	n	n	n	n	29	n
COc1ccc(CCNC(=O)CSc2nnc(CNc3ccc(Cl)cc3)o2)cc1OC	n	n	n	n	n	n
O=C(CCc1ccc(S(=O)(=O)N2CCOCC2)cc1)N/N=C/c1ccc(O)c(O)c1O	n	n	n	n	n	28
Cc1ccc(S(=O)(=O)NN2C(=O)/C(=C/c3cccn3C)SC2=S)cc1	x	x	x	x	x	61
CCCCCN1CCCCC(NC(=O)c2ccccc2C)C1=O (stereo not drawn)	n	x	x	x	x	x
CN(Cc1ccccc1)C(=O)OCc1cn(Cc2ccc(F)cc2F)nn1	n	x	x	x	x	x
OCc1nc2ccccc2n1CCCCOc1ccccc1	n	n	n	n	n	n
CCOC(=O)NC1(Nc2cccc(Cl)c2)Oc2ccccc2O1	32	n	n	n	n	33
C=CCNC(=O)NC[C@@]1(C(=O)OC)CC(=O)N(C)[C@@H]1c1ccccc1	n	x	x	x	x	x
O=C(CC(c1ccccc1)(c1ccccc1)c1ccccc1)N[C@@H](Cc1ccccc1)C(=O)O	n	n	n	n	25	n
c1coc(-c2nnc(-c3ccco3)nn2)c1	n	32	n	n	n	32
C/C(=N\NS(=O)(=O)c1ccccc1)c1cccc(NC(=O)c2cccc(Cl)c2)c1	n	n	n	n	n	25
O=C(c1ccc(F)cc1)n1ccc2ccc(-c3ccc4ccn(Cc5ccccc5)c4c3)cc21	n	x	x	x	x	x
CCOc1ccccc1NC(=O)C(=O)N/N=C/c1cc(Br)ccc1O	n	n	n	n	n	26
CCN1CCc2c(sc(NC(=O)Nc3ccc(Cl)c(Cl)c3)c2C(N)=O)C1	n	n	n	n	n	33
C=CCN1C(=O)[C@@H](CC(=O)N2CCSCC2)[C@]2(C(=O)OC)CCCCC=C12	n	x	x	x	x	x
CCn1c(SCC(=O)Nc2ccccc2-c2ccccc2)nnc1-c1cnccn1	n	x	x	x	x	x
COC(=O)c1sc(-c2ccc(Cl)cc2)cc1NC(=O)CSCC(=O)O	n	n	n	n	n	n
Cc1ccc(NC2=C(N3CCOCC3)C(=O)c3ccccc3C2=O)cc1	n	33	33	n	n	n
COc1cc2nc(-c3ccccc3C)oc(=O)c2cc1OC	n	n	n	n	n	n
O=C1[C@@H](CCc2ccccc2)[C@@H]2c3cc4ccccc4cc3C=NN2[C@@H]2c3cc4ccccc4cc3C=NN12	n	x	x	x	x	x
Cc1cccc(NC(=O)/C=C/c2ccc([N+](=O)[O-])s2)c1	n	n	n	n	n	n
SMILES	ABHD4 inh	PAFAH2 FP inh	PAFAH1B3 inh	HTRA1 inh	PAFAH1B2 inh	pPAFAH inh
CCN1CCN(c2ccc(S(=O)(=O)N3CCCCC3)cc2NC(=O)/C=C/c2cc(OC)ccc2OC)CC1	n	n	n	n	n	26
COC(=O)[C@]12C[C@H](CC(=O)NCc3cccc4ccccc34)C(=O)N(Cc3cccc4ccccc34)C1=C[C@H](C(C)(C)C)O[C@@H]2C	n	x	x	x	x	x
O=S(=O)(NCCCc1ccccc1)c1ccc(F)c(F)c1	n	n	n	n	36	29
O=C(/C=C/c1ccco1)NC(=S)Nc1ccc(O)c(-c2nc3ccccc3s2)c1	n	n	n	n	n	25
Cc1ccc(S(=O)(=O)c2c(C)cc(C)nc2Cl)c(C)c1	n	n	n	n	n	n
C[C@H]1CCC[C@@H](O)CC(=O)c2c(O)cc(O)cc2CC(=O)O1	n	x	x	x	x	x
CC(C)c1cc(Nc2cccc(O)c2)cc(C(C)C)c1O	x	x	x	x	x	26
COc1ccc(CCN(Cc2cccs2)S(=O)(=O)c2ccc(F)cc2)cc1OC	n	x	x	x	x	x
O=C1NC(=S)N/C1=C/c1cccn1-c1ccc([N+](=O)[O-])cc1	n	n	n	n	n	32
CCOC(=O)Cc1csc(NC(=O)c2sc3nc4ccc(CC)cc4cc3c2N)n1	n	n	n	n	n	34
N#Cc1ccsc1NC(=O)CSc1nnc(-c2ccccc2)o1	n	n	n	n	n	34
CN(C)c1ccc(Nc2nc(-c3cccnc3)cs2)cc1	n	n	n	n	n	n
N#Cc1ccc(-c2ccco2)nc1SCC(=O)c1ccc(Cl)cc1	n	n	n	n	n	39
N#CC(C#N)=C1C=C2C=C(N3CCCCC3)CCC2CC1 (stereo not drawn)	x	x	x	x	x	n
COCC(=O)Nc1ncc(S(=O)(=O)c2ccc([N+](=O)[O-])cc2)s1	n	n	n	n	28	n
COC(=O)CCCC1=CC2=CC(=O)C(C)(OC(=O)C3CCCC3)C(=O)C2=CO1 (stereo not drawn)	x	n	n	n	n	32
Nc1ccc(O)c(-c2nc3ccccc3s2)c1	n	n	n	n	n	34
Cc1ccc(-c2csc(Cc3nc(-c4ccc5c(c4)CCC(=O)N5)cs3)n2)cc1	n	n	n	n	n	26
CC(C)=CCC/C(C)=C/CNCC(=O)N1c2ccccc2[C@]2(c3ccccc3)C[C@@H]3C(=O)N(C/C=C(\C)CCC=C(C)C)CC(=O)N3[C@H]12	n	x	x	x	x	x
Cc1ccc(CN[C@@H]2CC[C@@]34CCCN3C(=O)CCC[C@H]4C2)o1	n	x	x	x	x	x
CCN(c1ccccc1)S(=O)(=O)c1ccc(Cl)c(NC(=O)COC(=O)c2ccc(O)cc2)c1	n	67	n	n	n	34
Cc1ccc(NC2=C(Cl)C(=O)c3ccccc3C2=O)cc1	n	n	n	n	n	n
Cn1cccc1/C=N/NC(=O)c1ccccn1	n	n	n	n	n	n
COc1ccc(C/C(=N\OC(C)=O)c2ccc(OC)cc2)cc1	x	n	n	n	30	n
Cc1ccc(S(=O)(=O)N2[C@@H](c3ccc(Cl)cc3)C(C(=O)O)=C[C@H]2C(C)(C)C)cc1	n	n	n	n	51	n
SMILES	ABHD4 inh	PAFAH2 FP inh	PAFAH1B3 inh	HTRA1 inh	PAFAH1B2 inh	pPAFAH inh
COc1ccc(Cn2ccc3ccc(-c4ccc5ccn(C(=O)c6ccccc6)c5c4)cc32)cc1	n	x	x	x	x	x
S=C(NCCc1ccc(Cl)cc1)NC1CC1	n	n	n	n	42	n
Cc1ccc(-c2cc(C(=O)NN=Cc3ccc(N(C)C)cc3)[nH]n2)cc1C	n	x	x	x	x	x
COc1ccc(C(NC(=O)C(C)C)c2ccc3cccnc3c2O)cc1 (stereo not drawn)	n	n	n	n	n	n
CCC(C)c1ccc(C2C3=C(Nc4nc(N)[nH]c(=O)c42)c2ccccc2C3=O)cc1 (stereo not drawn)	n	n	n	n	n	25
NS(=O)(=O)c1ccc(CCNC(=S)NC2CCCC2)cc1	n	n	n	n	n	n
COc1cc(C(=O)NC2CCCCN(C(C)C)C2=O)cc(OC)c1OC (stereo not drawn)	n	x	x	x	x	x

High-throughput results (PubChem BioAssay)
